The list is not random: actives were taken first. Their share in the collection is about 1.3%.
FN deposit inh: fibronectin deposition inhibition | AH1F fibroblasts, Alexa488-fibronectin deposition fluorescence, overnight | inhibition, % at 12.6 µM | 350,000 compounds, 0.086% hits;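 active = mean inhibition across replicates of 30% or more, regardless of how many single replicates reach that level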
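Material: AH1F fibroblasts assembling fluorescent fibronectin matrix; amount: 10000 AH1F cells/well; medium: DMEM, 2% serum; reagent: Alexa488-fibronectin, 24 nM final in well; dosing: single compound dose, delivered by pin transfer; incubation: 1 h adhesion, overnight exposure; detection: fluorescence after three HBSS washes, excitation 485 nm, emission 525 nm; measure: fibronectin deposition inhibition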
RAD54 branch: RAD54 (human) branch migration inhibition; 360,000 compounds, 0.14% hits; RAD54 Holliday junction branch migration, FAM/BHQ fluorescence; inhibition, % at 10.4 µM; AID 602329; Q92698;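 active = mean normalized replicate activity at least 40 and at least half of replicates scoring 40 or more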;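 also: inhibitors cause a drop in the FAM fluorescence signal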
PAX8 reporter: PAX8 transcriptional activity inhibition; 360,000 compounds, 1.2% hits; RMG-I TPO-luciferase reporter, SteadyGlo, 24 h; inhibition, % at 12.6 µM;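 active = mean replicate inhibition at least 60% with every replicate also reaching 60%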;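 also: luciferase light reporting Pax8 driven TPO promoter activity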
RAD52 anneal inh: RAD52 (human) annealing inhibition | P43351 | recombinant RAD52 DNA annealing, FRET fluorescence | inhibition, % at 18.7 µM | 360,000 compounds, 0.46% hits | AID 651710;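 active = every replicate showing at least 50% inhibition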
Target sequence (P43351 whole entry, looked up): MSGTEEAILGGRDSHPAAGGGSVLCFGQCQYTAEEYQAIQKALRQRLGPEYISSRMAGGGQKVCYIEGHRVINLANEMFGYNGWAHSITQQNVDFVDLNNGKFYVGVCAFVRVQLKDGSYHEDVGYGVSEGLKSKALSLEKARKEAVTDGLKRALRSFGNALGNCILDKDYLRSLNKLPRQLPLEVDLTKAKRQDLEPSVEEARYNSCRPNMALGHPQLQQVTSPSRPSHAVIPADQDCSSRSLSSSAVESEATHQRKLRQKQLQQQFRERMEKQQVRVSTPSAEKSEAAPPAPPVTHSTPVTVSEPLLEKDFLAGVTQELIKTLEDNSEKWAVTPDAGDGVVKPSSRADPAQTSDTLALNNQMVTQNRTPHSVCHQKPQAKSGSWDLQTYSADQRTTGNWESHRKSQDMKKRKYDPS
DNA binder FP: counter-screen for RAD52 inhibitors: DNA binding compounds. AC50, µM. 1,000 compounds, 8% hits. Salmon sperm DNA/acridine orange FP displacement. shares compounds with RAD52 anneal inh;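 active = fitted half-maximal concentration for signal loss at or below twice the highest dose tested, in every separate run, actives reach about 64 µM in these data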
Each line names hits and unclear results; the compound was inactive in the other large screens (follow-up assays come after a bar, where shown).

C[C@@H]1CN([C@H](C)CO)C(=O)c2cccc(NC(=O)c3cnccn3)c2O[C@@H]1CN(C)S(=O)(=O)c1cn(C)cn1	none (no result: PAX8 reporter)
CC(=NNC(=S)N1CCCCC1)c1cccc(C)n1	none (no result: RAD54 branch)
COc1cccc(C(=O)OCC(=O)c2c(N)n(C)c(=O)n(C)c2=O)c1	none
COc1ccc(CC(=O)Nc2cccc(-c3nnc(-c4ccc(C)cc4)o3)c2)cc1OC	none (no result: FN deposit inh, PAX8 reporter)
Cc1ccnc(NS(=O)(=O)c2ccc(NC(=O)C3C4C=CC(C4)C3C(=O)O)cc2)n1 (centres undefined)	none (no result: RAD54 branch)
C=CCNC(=O)[C@H]1[C@@H]2C(=O)O[C@@H](c3ccccc3)[C@@H](c3ccccc3)N2[C@@H](c2ccc(O)cc2)[C@]12C(=O)N(C(=O)OCCOC)c1ccc(C#CCC(C(=O)OC)C(=O)OC)cc12	none (no result: FN deposit inh)
COc1cc2sc3ccc(-c4ccc(CN5CCOCC5)cc4)cc3c(=O)c2cc1OC	RAD52 anneal inh 92.7 | DNA binder FP inactive
CCC[C@@H](CNC)NC[C@H](Cc1ccccc1)NCCCCc1ccccc1	none
O=C1CCCCC1	RAD52 anneal inh 91.0 (no result: FN deposit inh, PAX8 reporter) | DNA binder FP inactive
COc1ncnc2c1sc1nc(-c3ccccc3)c3c(c12)CCCC3	none (no result: RAD54 branch, RAD52 anneal inh)
COc1ccc(CC(=O)Nc2c3c(nn2C(C)(C)C)CS(=O)C3)cc1 (centres undefined)	none
CCN(CC)CCCNC(=O)c1[nH]c2ccccc2c1Sc1ccc(Cl)cc1	RAD52 anneal inh 69.8 | DNA binder FP inactive
